Experimental data published in ChEMBL document CHEMBL4613272, “Anti-HIV-Active Nucleoside Triphosphate Prodrugs” (J Med Chem, 2020).

Tests used:
[1] = Half life in pH 7.3 phosphate buffered saline by HPLC analysis; assay type: physicochemical
Method in brief: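 Prodrug from 50 mM DMSO-d6 stock diluted to 1.9 mM with water/DMSO-d6. Reaction started by adding phosphate buffer (50 mM stock, pH 7.3). Products followed by analytical RP18 HPLC with TBAA or TEAA buffer/acetonitrile gradient.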

[2] = test system: Human immunodeficiency virus 2; assay: Antiviral activity against HIV2 ROD infected in thymidine kinase-deficient human CEM cells assessed as inhibition of virus-induced giant cell formation measured after 4 to 5 days by microscopic analysis; conditions: Human immunodeficiency virus 2, ISOLATE ROD, CCRF-CEM
[3] = Selectivity index, ratio of CC50 for human CEM cells to EC50 for HIV1 HE infected in human CEM/0 cells; conditions: CEM cells (CC50) and HIV1 HE infected CEM/0 cells (EC50)
[4] = Cytotoxicity against human CEM cells assessed as reduction in cell proliferation; assay type: cell-based; conditions: CEM cells (CCRF-CEM)
Method in brief: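 CC50 is the compound concentration inhibiting CEM CD4+ T-cell proliferation by 50%. Mean ± SD of n=2-3 independent experiments.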

[5] = test system: Human immunodeficiency virus 2; assay: Antiviral activity against HIV2 ROD infected in human CEM/0 cells assessed as inhibition of virus-induced giant cell formation measured after 4 to 5 days by microscopic analysis; conditions: Human immunodeficiency virus 2, ISOLATE ROD, CCRF-CEM
[6] = test system: Human immunodeficiency virus 1; assay: Antiviral activity against HIV1 HE infected in human CEM/0 cells assessed as inhibition of virus-induced giant cell formation measured after 4 to 5 days by microscopic analysis; conditions: Human immunodeficiency virus 1, HE, CCRF-CEM

With `CCCCCCCCCCCCCCCCOC(=O)Oc1ccc(COP(=O)(OCc2ccc(OC(=O)CCCCCC)cc2)OP(=O)(O)OP(=O)(O)OC[C@@H]2C=C[C@H](n3cc(C)c(=O)[nH]c3=O)O2)cc1.N.N` (stereo not given in full) the half-life [1] was 89 h.

In the case of `CCCCCCCCCCCCCCCOC(=O)Oc1ccc(COP(=O)(OCc2ccc(OC(=O)CCCC)cc2)OP(=O)(O)OP(=O)(O)OC[C@@H]2C=C[C@H](n3cc(C)c(=O)[nH]c3=O)O2)cc1.N.N` (stereo not given in full), the half-life [1] is reported as 74 h.

`Cc1cn([C@H]2C=C[C@@H](CO)O2)c(=O)[nH]c1=O` [STAVUDINE] showed an EC50 [2] of 31.1 µM, a selectivity ratio [3] greater than 116 and a CC50 [4] greater than 50 µM.

Work on `CCCCCCCCCCCCCCOC(=O)Oc1ccc(COP(=O)(OCc2ccc(OC(=O)CCCC)cc2)OP(=O)(O)OP(=O)(O)OC[C@@H]2C=C[C@H](n3cc(C)c(=O)[nH]c3=O)O2)cc1.N.N` (stereo not given in full) yielded a half-life [1] of 69 h.

With `CCCCCCCCCCCCCCCCOC(=O)Oc1ccc(COP(=O)(OCc2ccc(OC(=O)CCCCCCCCC)cc2)OP(=O)(O)OP(=O)(O)OC[C@@H]2C=C[C@H](n3cc(C)c(=O)[nH]c3=O)O2)cc1.N.N` (stereo not given in full) the EC50 [5] was 0.078 µM, the EC50 [6] was 0.16 µM and the EC50 [2] was 0.24 µM. It also gave a selectivity ratio [3] of 100, a half-life [1] of 85 h and a CC50 [4] of 16 µM.

Molecule `CCCCCCCCCCCC(=O)Oc1ccc(COP(=O)(O)OP(=O)(O)OP(=O)(O)OC[C@@H]2C=C[C@H](n3cc(C)c(=O)[nH]c3=O)O2)cc1.N.N.N` has a half-life [1] of 460 h.

Work on `CCCCCCCCCOC(=O)Oc1ccc(COP(=O)(OCc2ccc(OC(=O)OCCCCCCCCC)cc2)OP(=O)(O)OP(=O)(O)OC[C@@H]2C=C[C@H](n3cc(C)c(=O)[nH]c3=O)O2)cc1.N.N` yielded an EC50 [5] of 0.09 µM, an EC50 [6] of 0.34 µM and an EC50 [2] of 0.23 µM. It also gave a selectivity ratio [3] of 100, a half-life [1] of 101 h and a CC50 [4] of 34 µM.

`CCCCCCCCCCCCOC(=O)Oc1ccc(COP(=O)(O)OP(=O)(O)OP(=O)(O)OC[C@@H]2C=C[C@H](n3cc(C)c(=O)[nH]c3=O)O2)cc1.N.N.N` gave an EC50 [5] of 0.25 µM, an EC50 [6] of 0.33 µM and an EC50 [2] of 1.98 µM. For the same molecule, the selectivity ratio [3] was greater than 303, the half-life [1] was 625 h and the CC50 [4] was greater than 100 µM.

Molecule `CCCCCCCCCCCCCCCCOC(=O)Oc1ccc(COP(=O)(OCc2ccc(OC(=O)CC(C)C)cc2)OP(=O)(O)OP(=O)(O)OC[C@@H]2C=C[C@H](n3cc(C)c(=O)[nH]c3=O)O2)cc1.N.N` (stereo not given in full) has a half-life [1] of 77 h.

`Cc1cn([C@H]2C=C[C@@H](COP(=O)(O)OP(=O)(O)OP(=O)(O)O)O2)c(=O)[nH]c1=O` [STAVUDINE TRIPHOSPHATE] showed a half-life [1] greater than 500 h.

`CCCCCCCCCCCCOC(=O)Oc1ccc(COP(=O)(OCc2ccc(OC(=O)C(C)C)cc2)OP(=O)(O)OP(=O)(O)OC[C@@H]2C=C[C@H](n3cc(C)c(=O)[nH]c3=O)O2)cc1.N.N` (stereo not given in full) gave a half-life [1] of 70 h.

For `CCCCCCCCCCOC(=O)Oc1ccc(COP(=O)(OCc2ccc(OC(=O)CC)cc2)OP(=O)(O)OP(=O)(O)OC[C@@H]2C=C[C@H](n3cc(C)c(=O)[nH]c3=O)O2)cc1.N.N` (stereo not given in full), the half-life [1] was 34 h.

`CCCCCCOC(=O)Oc1ccc(COP(=O)(O)OP(=O)(O)OP(=O)(O)OC[C@@H]2C=C[C@H](n3cc(C)c(=O)[nH]c3=O)O2)cc1.N.N.N` showed a half-life [1] of 544 h.

Molecule `CCCCCCCCCCCCCCCCCCOC(=O)Oc1ccc(COP(=O)(OCc2ccc(OC(=O)OCCCC)cc2)OP(=O)(O)OP(=O)(O)OC[C@@H]2C=C[C@H](n3cc(C)c(=O)[nH]c3=O)O2)cc1.N.N` (stereo not given in full) has a half-life [1] of 111 h.

In the case of `CCCCCCCCCCCCCCCCOC(=O)Oc1ccc(COP(=O)(OCc2ccc(OC(C)=O)cc2)OP(=O)(O)OP(=O)(O)OC[C@@H]2C=C[C@H](n3cc(C)c(=O)[nH]c3=O)O2)cc1.N.N` (stereo not given in full), the half-life [1] is reported as 81 h.

With `CCCCCCCCCCCCCCOC(=O)Oc1ccc(COP(=O)(OCc2ccc(OC(=O)CC)cc2)OP(=O)(O)OP(=O)(O)OC[C@@H]2C=C[C@H](n3cc(C)c(=O)[nH]c3=O)O2)cc1.N.N` (stereo not given in full) the half-life [1] was 74 h.

For `CCCCCCCCCCCCOC(=O)Oc1ccc(COP(=O)(OCc2ccc(OC(=O)CCC)cc2)OP(=O)(O)OP(=O)(O)OC[C@@H]2C=C[C@H](n3cc(C)c(=O)[nH]c3=O)O2)cc1.N.N` (stereo not given in full), the half-life [1] was 75 h.

In the case of `CCCCCCCCCCCOC(=O)Oc1ccc(COP(=O)(OCc2ccc(OC(=O)CC)cc2)OP(=O)(O)OP(=O)(O)OC[C@@H]2C=C[C@H](n3cc(C)c(=O)[nH]c3=O)O2)cc1.N.N` (stereo not given in full), the half-life [1] is reported as 52 h.
